Laboratory results as given in the EternaBench riboswitch data.

Columns and labels:
MS2 coat protein [1] = test: apparent Kd, MS2 coat protein; higher = weaker binding; RNA-MaP array; conditions: designed as: OFF switch for flavin mononucleotide
Method in brief: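 Designs measured on fewer than 10 clusters were excluded from the data. The rest were RNAs transcribed from sequenced DNA templates on an Illumina sequencing chip and incubated at room temperature, with or without input ligand, with fluorescently labeled MS2 coat protein at 1.5 nM to 3 μM for 0.8–1.5 h at the lowest to 10–20 min at the highest concentrations. Apparent Kd is the median of the per-cluster binding-curve fits.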

MS2 coat protein [2] = test: apparent Kd, MS2 coat protein; higher = weaker binding; RNA-MaP array; FMN 200 µM where present
Method in brief: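 Green signal was scaled to red-channel RNA signal and control-cluster median Fmax, and the apparent Kd was taken as the median of filtered per-cluster binding-curve fits. The binding series used SNAP-549-labelled MS2 coat protein from 0.7 or 1.5 nM, doubling to 3 µM, on designs transcribed by stalled E. coli RNA polymerase on Illumina sequencing-chip clusters. Each series ran without and then with constant ligand in 100 mM Tris-HCl pH 7.5, 80 mM KCl, 4 mM MgCl2, BSA, DTT, yeast tRNA and Tween-20.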

[3] = designed as: OFF switch for flavin mononucleotide, no ligand
[4] = ligand present: flavin mononucleotide, designed as: OFF switch for flavin mononucleotide
[5] = designed as: ON switch for flavin mononucleotide, no ligand
[6] = ligand present: flavin mononucleotide, designed as: ON switch for flavin mononucleotide

Row | Sequence | apparent Kd (MS2 coat protein [2]; [3]) | apparent Kd (MS2 coat protein [2]; [4]) | apparent Kd (MS2 coat protein [2]; [5]) | apparent Kd (MS2 coat protein [2]; [6]) | also measured
1 | ACUCCGUCGUAGAAGGGAAAAUGCUUGGCGUCUCUCGGGUACAUGAGGAUCACCCAUGUUACGGUUCAGGAUAUACAGACUGCU |  |  |  |  | apparent Kd (MS2 coat protein [1]; no ligand): 10.5 nM; apparent Kd (MS2 coat protein [1]; ligand present: flavin mononucleotide): 10.6 nM
2 | AAGAAAGUAUUGCGAGGGUAGGAGCAGGAUAUCCCAUUGGCCCUCACAUGAGGAUCACCCAUGUGGGAGAAGGGCUAUUACGUU | 6.51 nM | 13.2 nM |  |  | 
3 | AUAUGAUAGAUAGGAUAUACAUUGGAUUUAAAAGUAGAAGGAUCAAGUGGGAAUUAUACAUGAGGAUCACCCAUGUUUUUGGAU |  |  | 59 nM | 46.7 nM | 
4 | GAAUUAUUACAGAAGGUGUUUUACAUGAGGAUCACCCAUGUUUUAUUGUUUAAAUUUGUUAUUUACAAGGAUAUGUUCUAUUCU |  |  | 27 nM | 21.9 nM | 
5 | CCACCCUGAGGAUAUCCACCCUCAUACAUGAGGAUCACCCAUGUUAAUGCCUGAGUUCCCGGAGAAGGCAGAUUCC | 86.5 nM | 63.8 nM |  |  | 
6 | GAGAAGGUAGGAUAUACGAAUAAAUAGGGUAGGAAGAAGACACAUGAGGAUCACCCAUGUAGAAGGACCAAGAU | 18.8 nM | 38.3 nM |  |  | 
7 | UUGGACGUCGUAGGAUAUGUAGGAUAUUCCUACAUGAGGAUCACCCAUGUUGACAUGGAAGAAGGACAGAAGGACGAUUUCCAU |  |  | 284 nM | 5.41 nM | 
8 | GGACAUUUACAGAAGGGCAAAUUUUAUAGUGAAUAUUUAGUUCUGAUUUGCAGGAUAUGUGGAACAUGAGGAUCACCCAUGUCC |  |  | 13.8 nM | 6.71 nM | 
9 | GGAGCUCACAUUAACAUGAGGAUCACCCAUGUCUCUAGACAUGAGGAUAUGGAUCCUAAUUGGAUCCAGAAGGCAUGGAGCUCC |  |  | 1450 nM | 118 nM | 
10 | GUCAGCUCGUGAGGAUAUACAUCACUGCUUCGGCAGUGUAUUAAGUUCACAUGAGGAUCACCCAUGUAGAAGGCACGAGCUGAU | 15.2 nM | 20.3 nM |  |  | 
11 | ACUGAUCAUGAGGAUAUGCGCCAGAACGCCGGCGUAGAAGGCGUGACAUGAGGAUCACCCAUGUCAGUUCGCGA | 59.2 nM | 60.3 nM |  |  | 
12 | UUACUAUCACAGAAGGCUAGAUAGUAUAUAGAUGGAGGAUAUGUGACAUGAGGAUCACCCAUGUUUCACCGACAUGAGGAUCAC | 17.4 nM | 41.6 nM |  |  | 
13 | GUGAAGUGAGGAUAUACGAGAGAGGCUGAACCUGGAGAGAAGUAGAAGGCACAUGAGGAUCACCCAUGUUAGGA | 39.6 nM | 30.3 nM |  |  | 
14 | AGAAGACAUGAGGAUCACCCAUGUAAGGAUAUUGGAGGUUAGGGAUGCUGGAGUUGGACAAGAAGGUACAGGUG | 52.8 nM | 50.9 nM |  |  | 
15 | AGGCAAUCAGGAUAUACAUGAGGAUCACCCAUGUGUACAAAGCACAUCCGAUCUAGAUGUAGAAGGGAUAUGCA | 19.1 nM | 35.8 nM |  |  | 
16 | UGUCGGAGCAGAGGAUAUUACAUGAGGAUCACCCAUGUAUGAACCAAUAGCUGGAAACAGCAAUGUAAGAAGGCUGCUACGACA | 12.2 nM | 153 nM |  |  | 
17 | GGAUGUCAAAGACAUCCAAAUCGAACAUGAGGAUCACCCAUGUAGGAUAUGCUACUCAAAGAGUAGCAGAAGGACAUGUGCUUU | 41.5 nM | 223 nM |  |  | 
18 | GCACUUACGUUAGGAUAUGUAUCGGAAAACGAUACAGAAGGAAUAUGGGAACAUGAGGAUCACCCAUGUUCCUGAGACAAGUGC |  |  | 46.5 nM | 26.4 nM | 
19 | AGUACCAUGUAGAAGGGAUAUCUGAUUCAGAUAUCAGGAUAUACAUGAGGAUCACCCAUGUAAAUGUACUCCAGGAAACUGGAA | 18 nM | 48 nM |  |  | 
20 | CAUACAGUAGUUAGGAUAUUGCAACGUAUACGGAUCGAGAAGGGACAUGAGGAUCACCCAUGUAGAUUGUAAAG | 37.6 nM | 30.7 nM |  |  | 
21 | UCAUAAAAGAUCCUAUUUAUCUACAUGAGGAUCACCCAUGUGCAGGAUAUGCUAUAUUUAAUAAAGCAGAAGGGCAAUAACCGC | 127 nM | 309 nM |  |  | 
22 | GGUGCUCAAAGAGUACCAAUACGAACAUGAGGAUCACCCAUGUAGGAUAUGCUACUCAAAGAGUAGCAGAAGGACAUGUGCCUA | 16.4 nM | 116 nM |  |  | 
23 | GUGGUCAGACAUGAGGAUCACCCAUGUGGAAUAAAUAAGGAGAAGGAUAUGCAAUAUAGGAUAUAGCAGAAGGUCUGGUUGGUG |  |  | 80.1 nM | 92.7 nM | 
24 | UCAUACGGUGAGGAUAUCUCCGCUAAAGUGUGUAGAGAAGGCGCUACAUGAGGAUCACCCAUGUUUGUGGGCAG | 402 nM | 149 nM |  |  | 
25 | CGCAAAGAUGGGUUUAAUGGAGCAUAGGAUAUGCUUGUACAUGAGGAUCACCCAUGUAAUAUUGUGCAGAAGGGUGCAUUUGCG |  |  | 293 nM | 74.3 nM | 
26 | AGUGUGUGGCAGGAUAUGCAAUUUGUAAGUAUUGCAGAAGGGUCUACAUGAGGAUCACCCAUGUGUGCGGUUGA | 721 nM | 477 nM |  |  | 
